Diaph inh CS: diaphorase inhibitors and chemical oxidizers, primary screen, counter-screen for diaphorase-coupled primary assays, biochemical, uHTS, resorufin fluorescence; diaphorase resazurin-to-resorufin fluorescence, NADH, 16 min; bacterial (C. kluyveri) enzyme, not human; actives 0.69% (n = 190,000); AID 1217, 2008; inhibition, % at 20 µM;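 active = primary screen inhibition at 20 µM above a set limit, cut at about 50% in these data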
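System: Bacterial diaphorase enzyme (C. kluyveri) | Incubation: 16-min room-temperature incubation before reading | Benchmarks: No-NADH positive control and DMSO neutral control | Measured by: Resorufin fluorescence 544/590 nm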
ROMK primary: ROMK potassium channel modulators, primary screen, cell-based, thallium flux, MLSMR library. ATP-sensitive inward rectifier potassium channel 1 (Homo sapiens), P48048. Tet-inducible ROMK, thallium flux fluorescence; actives lie on both sides. B-score at 10 µM. actives 2% (n = 130,000);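 active = signal ratio slope over the read window, or its plate-corrected B-score, at least 3 SD from the plate mean, either direction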;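 note: B-score of the F/F0 ratio slope over 7 to 12 s after thallium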
WT yeast gro inh: growth inhibition of WT strain, primary screen, mitochondrial fusion inhibitor project, WT and mutant strains, chemical genetic. AID 1362, 2008. inhibition, % at 10 µM. actives 2.1% (n = 190,000). mitochondrial fusion phenotypic screen; in the data active = inhibition above about 58%; tested in S. cerevisiae
Cl transport mod: KCC2 cotransporter modulators, thallium flux, primary screen, cell-based, HEK293 KCC2, FluoZin-2 fluorescence, MLSMR | Solute carrier family 12 member 5 (Homo sapiens), Q9H2X9 | KCC2 cells, thallium flux FluoZin-2 fluorescence | B-score of Tl+ flux slope (higher = more flux/activation; lower = inhibition) at 10 µM | actives 2.2% (n = 190,000);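 active = thallium flux slope and its plate-corrected score both differing from the plate sample mean at a set confidence after two filtering rounds, in either direction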;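 note: slope of fluorescence scaled to starting intensity during 10 to 20 s after thallium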
Target sequence (Q9H2X9 whole entry, looked up): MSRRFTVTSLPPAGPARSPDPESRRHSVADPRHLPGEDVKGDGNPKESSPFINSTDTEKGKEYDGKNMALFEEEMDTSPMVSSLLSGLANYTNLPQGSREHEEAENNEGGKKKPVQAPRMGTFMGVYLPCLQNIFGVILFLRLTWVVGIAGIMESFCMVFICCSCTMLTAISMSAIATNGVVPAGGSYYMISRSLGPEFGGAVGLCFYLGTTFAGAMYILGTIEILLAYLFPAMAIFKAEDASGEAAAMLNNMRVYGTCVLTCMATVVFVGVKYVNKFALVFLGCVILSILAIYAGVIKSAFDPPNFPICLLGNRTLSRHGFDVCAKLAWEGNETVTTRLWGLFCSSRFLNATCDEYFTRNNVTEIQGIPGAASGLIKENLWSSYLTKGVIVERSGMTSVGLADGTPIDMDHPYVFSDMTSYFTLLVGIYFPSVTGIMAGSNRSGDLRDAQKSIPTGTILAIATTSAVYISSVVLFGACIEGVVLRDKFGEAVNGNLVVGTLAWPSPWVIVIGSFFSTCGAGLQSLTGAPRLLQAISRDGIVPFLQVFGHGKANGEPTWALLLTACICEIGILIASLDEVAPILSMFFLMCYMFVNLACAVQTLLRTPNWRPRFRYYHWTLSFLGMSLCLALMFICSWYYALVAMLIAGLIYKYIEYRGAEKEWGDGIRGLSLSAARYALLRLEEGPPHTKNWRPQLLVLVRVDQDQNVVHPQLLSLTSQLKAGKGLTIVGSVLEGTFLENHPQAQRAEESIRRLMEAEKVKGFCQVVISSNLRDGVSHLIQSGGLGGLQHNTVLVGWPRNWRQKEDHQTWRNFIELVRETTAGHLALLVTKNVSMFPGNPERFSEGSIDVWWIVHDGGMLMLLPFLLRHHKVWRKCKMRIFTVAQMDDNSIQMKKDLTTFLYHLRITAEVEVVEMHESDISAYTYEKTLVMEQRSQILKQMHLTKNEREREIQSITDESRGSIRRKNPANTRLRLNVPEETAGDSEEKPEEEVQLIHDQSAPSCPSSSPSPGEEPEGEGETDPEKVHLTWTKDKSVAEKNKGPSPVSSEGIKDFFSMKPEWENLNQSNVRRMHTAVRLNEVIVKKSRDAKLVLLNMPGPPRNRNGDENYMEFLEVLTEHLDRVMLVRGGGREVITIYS
Diaph act CS: compounds boosting diaphorase resazurin reduction – biochemical, uHTS, resorufin fluorescence, counter-screen for diaphorase-coupled primary assays, primary screen. Diaphorase/resazurin coupled assay, 16 min; stronger effect = higher value; 1 = vehicle wells, 0 = NADH-free wells. AID 1229, 2008. activation factor at 20 µM. actives 0.005% (n = 190,000);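 active = diaphorase activity raised at least twofold by the compound at 20 µM; inactive = activation factor below 2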
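test system = bacterial diaphorase enzyme (C. kluyveri) | quantity = enzyme 0.07 U/mL final | reagent = NADH substrate 0.114 mM plus resazurin dye 0.1 mM, final | incubation = 16 min enzyme reaction, ambient temperature | buffer or medium = HEPES pH 7.4 buffer with MgCl2 and Tween 20 | signal = fluorescence of resorufin, 544 nm excitation, 590 nm emission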
Lmaj promast: Leishmania major promastigote growth inhibition, primary screen | Leishmania major promastigotes, resazurin fluorescence viability | inhibition, % at 10 µM | actives 9% (n = 200,000) | AID 1063, 2008; in the data active = inhibition above about 50%;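 note: promastigotes grown with compound for 44 hours at 28 °C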
Hits are given with their value. Shown are actives, neighbours in structure and some others; about 12% of the full set was active somewhere.

How did N#C/C(=C\c1cc2ccccc2nc1N1CCCCC1)C(N)=O do in these assays?
Diaph inh CS: inactive; ROMK primary: inactive; WT yeast gro inh: inactive; Cl transport mod: inactive; Diaph act CS: inactive; Lmaj promast: 75.6

Results for Cc1nc2cc(-c3ccsc3-n3c(C)ccc3C)[nH]n2c(=O)c1Cl ?
Diaph inh CS: 64.5; WT yeast gro inh: inactive; Diaph act CS: inactive; Lmaj promast: inactive

How did COc1ccc(C(c2nnnn2C2CCCC2)N2CCN(c3ccccc3)CC2)cc1 (stereo not drawn) do in these assays?
Diaph inh CS: inactive; WT yeast gro inh: inactive; Cl transport mod: inactive; Diaph act CS: inactive; Lmaj promast: 63

What do the screens show for `CC1(NC(=O)C2CCCCC2)CCS(=O)(=O)C1` (stereo not drawn)?
Diaph inh CS: inactive; ROMK primary: inactive; WT yeast gro inh: inactive; Cl transport mod: inactive; Diaph act CS: inactive; Lmaj promast: inactive

How did NC(=S)N/N=C/c1cccc(O)c1O do in these assays?
Diaph inh CS: 60; ROMK primary: inactive; WT yeast gro inh: inactive; Cl transport mod: inactive; Diaph act CS: inactive; Lmaj promast: inactive

How did c1ccc(N2CCN(c3ccccc3)C2c2cccnc2)cc1 do in these assays?
Diaph inh CS: inactive; WT yeast gro inh: inactive; Cl transport mod: inactive; Diaph act CS: inactive; Lmaj promast: 92

How did COCCN1CCN(Cc2cn(C)nc2-c2ccc(Oc3ccccc3)cc2)CC1 do in these assays?
Cl transport mod: inactive

What do the screens show for `CC(C)CNC(=S)NC1CC2CCCC(C1)N2Cc1cccs1` (stereo not drawn)?
Diaph inh CS: inactive; WT yeast gro inh: inactive; Cl transport mod: inactive; Diaph act CS: inactive; Lmaj promast: 94.3

Results for CCOC(=O)N1CCN(C(=O)CSc2ccc(-c3ccncc3)nn2)CC1 ?
Diaph inh CS: inactive; ROMK primary: inactive; WT yeast gro inh: inactive; Cl transport mod: inactive; Diaph act CS: inactive; Lmaj promast: inactive

What do the screens show for `COc1ccccc1C1C2CCCCC2(O)CCN1CC(=O)Nc1ccccc1` (stereo not drawn)?
Diaph inh CS: inactive; WT yeast gro inh: inactive; Cl transport mod: inactive; Diaph act CS: inactive; Lmaj promast: inactive

How did COC(=O)COc1cccc2c(=O)n(CC(=O)NCCc3ccccc3)ccc12 do in these assays?
Diaph inh CS: inactive; ROMK primary: inactive; WT yeast gro inh: inactive; Cl transport mod: inactive; Diaph act CS: inactive; Lmaj promast: inactive

Results for CC(=O)/C(C#N)=C1\NC(=O)C(Cc2cc(Cl)ccc2Cl)S1 (stereo not drawn) ?
ROMK primary: inactive; Cl transport mod: inactive

How did CC(=O)O/N=C/c1c(N2CCOCC2)n(C)c2ccccc12 do in these assays?
Diaph inh CS: inactive; WT yeast gro inh: inactive; Cl transport mod: inactive; Diaph act CS: inactive; Lmaj promast: 99

What do the screens show for `C=CCc1ccccc1OCC(O)CNC` (stereo not drawn)?
Diaph inh CS: inactive; ROMK primary: inactive; WT yeast gro inh: inactive; Cl transport mod: inactive; Diaph act CS: inactive; Lmaj promast: inactive

Results for COc1ccc(-n2c(-c3ccc(Br)cc3)c[n+]3c2CCc2ccccc2-3)cc1 ?
Diaph inh CS: inactive; ROMK primary: inactive; WT yeast gro inh: inactive; Cl transport mod: inactive; Diaph act CS: inactive; Lmaj promast: 100

How did CN(C)c1ccc(C=C2C(=O)OC(C)(C)OC2=O)cc1 do in these assays?
Diaph inh CS: inactive; ROMK primary: inactive; WT yeast gro inh: inactive; Cl transport mod: inactive; Diaph act CS: inactive; Lmaj promast: inactive

Results for O=C(CNC(=S)N(Cc1ccccc1)Cc1cccnc1)NCCc1ccccc1 ?
Diaph inh CS: inactive; ROMK primary: inactive; WT yeast gro inh: inactive; Cl transport mod: inactive; Diaph act CS: inactive; Lmaj promast: inactive

Results for Cc1cc(C)c2c(c1)/C(=C/C(=O)c1ccc(Br)s1)C(=O)N2 ?
Diaph inh CS: inactive; ROMK primary: inactive; WT yeast gro inh: 86.5; Cl transport mod: inactive; Diaph act CS: inactive; Lmaj promast: 100.2

What do the screens show for `C/C(=N/OC(=O)c1ccc(F)cc1)c1ccc(C)cc1`?
Diaph inh CS: inactive; WT yeast gro inh: inactive; Diaph act CS: inactive; Lmaj promast: inactive

How did CC1CC(c2ccccc2)n2nc(NC(=O)c3ccco3)nc2N1 (stereo not drawn) do in these assays?
Diaph inh CS: inactive; ROMK primary: -6.6; WT yeast gro inh: inactive; Cl transport mod: inactive; Diaph act CS: inactive; Lmaj promast: inactive

How did O=C(NC(=S)N1CCCCC1)C12CC3CC(CC(C3)C1)C2 do in these assays?
Diaph inh CS: inactive; Cl transport mod: 35; Diaph act CS: inactive; Lmaj promast: inactive

How did Cc1sc2c(c1C)C(=O)/C(=C\Nc1ccccn1)S(=O)(=O)N2C do in these assays?
Cl transport mod: inactive

Results for Cc1ccc(OCC(=O)Nc2ccc3c(c2)OCO3)c([N+](=O)[O-])n1 ?
Diaph inh CS: inactive; ROMK primary: inactive; WT yeast gro inh: inactive; Cl transport mod: inactive; Diaph act CS: inactive; Lmaj promast: 55

Results for CN(Cc1ccccc1F)c1nc(-c2cccs2)nc2ccccc12 ?
Diaph inh CS: inactive; ROMK primary: inactive; WT yeast gro inh: inactive; Cl transport mod: inactive; Diaph act CS: inactive; Lmaj promast: 79

What do the screens show for `Cc1ccc(NC(=O)CN2C(=O)C3C4C=CC(C4)C3C2=O)cc1S(=O)(=O)N(C)C` (stereo not drawn)?
Diaph inh CS: inactive; WT yeast gro inh: inactive; Cl transport mod: inactive; Diaph act CS: inactive; Lmaj promast: inactive

What do the screens show for `Cc1c(C(=O)Nc2ccc(S(=O)(=O)NCC3CCCO3)cc2)cccc1[N+](=O)[O-]` (stereo not drawn)?
Diaph inh CS: inactive; ROMK primary: inactive; WT yeast gro inh: inactive; Cl transport mod: inactive; Diaph act CS: inactive; Lmaj promast: inactive

How did COC(=O)c1ccc(Oc2c(Cl)cccc2[N+](=O)[O-])cc1 do in these assays?
Diaph inh CS: inactive; WT yeast gro inh: inactive; Cl transport mod: inactive; Diaph act CS: inactive; Lmaj promast: inactive

How did CCOCCCn1c(SCC(=O)Nc2cc(C(C)(C)C)nn2-c2ccccc2)nc2ccccc2c1=O do in these assays?
Diaph inh CS: inactive; ROMK primary: inactive; WT yeast gro inh: inactive; Cl transport mod: inactive; Diaph act CS: inactive; Lmaj promast: 72
